# In publication PMC5647227 (ACS chemical neuroscience, 2017):
# Entries after “also recorded” stand apart in the source; their conditions may differ.
# Key:
# MOP receptor [1] = biological target: MOP receptor (Rattus norvegicus, UniProt P33535); assay: Opioid receptor binding, [3H]DAMGO displacement from rat brain membranes
# hNK1 receptors [2] = biological target: T1, hNK1 receptors (Homo sapiens, UniProt P25103); assay: [3H]Substance-P competition binding assay, hNK1-CHO membranes
# DOP receptor [3] = biological target: DOP receptor (Rattus norvegicus, UniProt P33533); assay: Opioid receptor binding, [3H]DSLET displacement from rat brain membranes
# Sequence of DOP receptor (Rattus norvegicus, UniProt P33533) (P33533 whole entry): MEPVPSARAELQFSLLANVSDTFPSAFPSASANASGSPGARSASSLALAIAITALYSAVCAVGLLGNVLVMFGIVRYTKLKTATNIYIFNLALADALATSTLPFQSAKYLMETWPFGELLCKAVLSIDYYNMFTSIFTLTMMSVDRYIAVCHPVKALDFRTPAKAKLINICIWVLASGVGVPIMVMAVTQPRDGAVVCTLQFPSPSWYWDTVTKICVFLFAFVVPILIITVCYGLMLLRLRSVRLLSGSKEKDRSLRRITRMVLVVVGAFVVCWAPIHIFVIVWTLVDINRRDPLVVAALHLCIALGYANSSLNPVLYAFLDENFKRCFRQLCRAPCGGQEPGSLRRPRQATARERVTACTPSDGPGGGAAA
# hNK1 receptors [4] = biological target: T1, hNK1 receptors; assay: Functional NK1 receptor assay; assay type: cell-based
# DOP receptor [5] = biological target: DOP receptor (Mus musculus, UniProt P32300); assay: Mouse vas deferens; assay type: biochemical
# Sequence of DOP receptor (Mus musculus, UniProt P32300) (P32300 whole entry): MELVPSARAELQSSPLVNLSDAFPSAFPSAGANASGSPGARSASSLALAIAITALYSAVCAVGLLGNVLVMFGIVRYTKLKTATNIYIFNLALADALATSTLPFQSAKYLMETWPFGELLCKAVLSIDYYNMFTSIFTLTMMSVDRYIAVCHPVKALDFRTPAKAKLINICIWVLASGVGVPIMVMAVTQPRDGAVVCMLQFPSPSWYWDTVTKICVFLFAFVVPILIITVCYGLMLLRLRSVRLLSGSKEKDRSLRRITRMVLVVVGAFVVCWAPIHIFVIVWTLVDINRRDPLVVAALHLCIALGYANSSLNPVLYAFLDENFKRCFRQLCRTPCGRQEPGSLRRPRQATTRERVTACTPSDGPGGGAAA
# MOP receptor [6] = biological target: MOP receptor (Cavia porcellus, UniProt A0ACM8Q262); assay: Guinea pig ileum; assay type: biochemical; conditions: read-out: GPI IC50; representative of MOP receptor activation
# Sequence of MOP receptor (Cavia porcellus, UniProt A0ACM8Q262) (A0ACM8Q262 1-400): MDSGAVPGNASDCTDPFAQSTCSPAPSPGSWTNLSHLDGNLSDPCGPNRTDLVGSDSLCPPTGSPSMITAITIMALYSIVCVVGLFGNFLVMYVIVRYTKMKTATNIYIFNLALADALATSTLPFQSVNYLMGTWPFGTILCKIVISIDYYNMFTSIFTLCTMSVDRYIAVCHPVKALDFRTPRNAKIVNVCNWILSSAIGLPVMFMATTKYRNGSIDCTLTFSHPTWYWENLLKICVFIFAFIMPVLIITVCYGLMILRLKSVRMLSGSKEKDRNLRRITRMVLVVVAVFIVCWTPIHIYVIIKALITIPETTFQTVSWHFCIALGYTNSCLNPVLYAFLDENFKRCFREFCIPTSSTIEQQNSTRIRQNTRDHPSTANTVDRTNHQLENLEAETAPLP
# CCI-exposed mice [7] = assay: Neuropathic pain model, von Frey and cold plate tests taken together; assay type: in vivo, mouse; conditions: i.t.; for relative analgesic efficacy among hybrids in neuropathic pain model: von Frey and cold plate tests
# How it was run: (§1)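 CCI mice, unanesthetized, received test compound in water for injections intrathecally by lumbar puncture between L5 and L6, in a 5 μL volume. Doses ranged from about 0.1 to 10 nmol/animal. The cold plate was held at 2 °C and latency to hind-paw lift was timed, with a 30 s cutoff. Testing was done at 30, 90 and 180 min after dosing. Effect was expressed as % MPE.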
# naive mice = assay: Tail-flick test, acute pain after i.t. administration; assay type: in vivo, mouse; conditions: for duration of analgesic effect, tail-flick: 0.1 nmol; for analgesic effect in acute pain model: dose of 1 μg
# CCI-exposed mice [8] = assay: Von Frey test, tactile hypersensitivity in neuropathic pain model; assay type: in vivo, mouse; conditions: i.t.; for duration of effect, von Frey test: moderate dose ca. 1 nmol (1 μg)
# How it was run: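 CCI mice, unanesthetized, received test compound in water for injections intrathecally by lumbar puncture between L5 and L6, in a 5 μL volume. Doses ranged from about 0.1 to 10 nmol/animal. Calibrated nylon monofilaments (0.6–6 g, 6 g cutoff) were applied in serial increments to the hind-paw plantar surface until paw withdrawal, shaking or licking. Testing was done at 30, 90 and 180 min after dosing. Effect was expressed as % MPE.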
# CCI-exposed mice [9] = assay: Cold plate test, thermal hypersensitivity in neuropathic pain model; assay type: in vivo, mouse; conditions: i.t.
# How it was run: as §1
# Sequence of MOP receptor (Rattus norvegicus, UniProt P33535) (P33535 whole entry): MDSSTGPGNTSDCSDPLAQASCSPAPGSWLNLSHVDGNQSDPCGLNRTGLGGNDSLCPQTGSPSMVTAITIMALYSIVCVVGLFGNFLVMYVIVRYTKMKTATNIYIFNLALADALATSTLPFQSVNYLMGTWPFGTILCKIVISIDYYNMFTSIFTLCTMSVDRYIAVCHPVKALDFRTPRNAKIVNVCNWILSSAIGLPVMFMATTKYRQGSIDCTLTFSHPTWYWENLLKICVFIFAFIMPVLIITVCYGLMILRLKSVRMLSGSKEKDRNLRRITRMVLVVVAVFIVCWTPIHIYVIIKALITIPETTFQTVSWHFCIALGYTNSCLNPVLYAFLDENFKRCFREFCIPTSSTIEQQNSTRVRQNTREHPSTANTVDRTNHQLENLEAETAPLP
# T1 sequence (P25103 whole entry): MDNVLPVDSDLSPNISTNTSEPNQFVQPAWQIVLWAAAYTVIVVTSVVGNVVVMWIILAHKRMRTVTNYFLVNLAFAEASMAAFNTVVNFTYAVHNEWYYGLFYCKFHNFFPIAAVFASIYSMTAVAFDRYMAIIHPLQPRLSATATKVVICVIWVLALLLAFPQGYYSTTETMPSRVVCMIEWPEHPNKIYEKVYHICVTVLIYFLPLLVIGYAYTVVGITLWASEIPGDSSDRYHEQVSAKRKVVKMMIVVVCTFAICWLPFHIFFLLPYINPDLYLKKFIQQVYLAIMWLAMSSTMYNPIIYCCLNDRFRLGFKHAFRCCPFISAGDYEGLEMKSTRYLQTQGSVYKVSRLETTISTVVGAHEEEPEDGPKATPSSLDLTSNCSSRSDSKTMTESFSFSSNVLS
Compound,Ki (MOP receptor [1]) [nM],Ki (hNK1 receptors [2]) [nM],Ki (DOP receptor [3]) [nM],Kb (hNK1 receptors [4]) [µM],IC50 (DOP receptor [5]) [nM],IC50 (MOP receptor [6]) [nM],further results
"Cc1cc(O)cc(C)c1C[C@H](N)C(=O)N[C@H](CCCNC(=N)N)C(=O)N[C@H]1Cc2ccccc2CN(CCC(=O)N(Cc2cc(C(F)(F)F)cc(C(F)(F)F)c2)C2CC2)C1=O [Compound 6, H-Dmt-D-Arg-Aba-β-Ala-NcPr-3′,5′-(CF3)2-Bn]",47,735,190,4.37,16,18,–
"Cc1cc(O)cc(C)c1C[C@H](N)C(=O)N[C@H](CCCNC(=N)N)C(=O)N[C@H]1Cc2ccccc2CN(CCC(=O)N(Cc2ccccc2)C2CC2)C1=O [Compound 7, H-Dmt-D-Arg-Aba-β-Ala-NcPr-Bn]",2.7,520,66,6.31,6.6,19,–
"Cc1cc(O)cc(C)c1C[C@H](N)C(=O)N[C@H](CCCNC(=N)N)C(=O)N[C@H]1Cc2ccccc2CN(CC(=O)N(Cc2ccccc2)C2CC2)C1=O [Compound 8, H-Dmt-D-Arg-Aba-Gly-NcPr-Bn]",0.3,95,68,3.16,11.2,10,–
"Cc1cc(O)cc(C)c1C[C@H](N)C(=O)N[C@H](CCCNC(=N)N)C(=O)N[C@H]1Cc2ccccc2CN(CCC(=O)N2Cc3ccccc3C2)C1=O [Compound 9, H-Dmt-D-Arg-Aba-β-Ala-isoindoline]",0.2,> 10000,16,–,2.1,5,–
"Cc1cc(O)cc(C)c1C[C@H](N)C(=O)N[C@H](CCCNC(=N)N)C(=O)N[C@H]1Cc2ccccc2CN(CC(=O)N2Cc3ccccc3C2)C1=O [Compound 10, H-Dmt-D-Arg-Aba-Gly-isoindoline]",0.06,3500,81,692,8,7.3,–
"COc1ccccc1CN(C)C(=O)CN1Cc2ccccc2C[C@H](NC(=O)[C@@H](CCCNC(=N)N)NC(=O)[C@@H](N)Cc2c(C)cc(O)cc2C)C1=O [Compound 11, H-Dmt-D-Arg-Aba-Gly-NMe-2′-OMe-Bn]",0.9,501,26,14.5,2.4,5,–
"Cc1cc(O)cc(C)c1C[C@H](N)C(=O)N[C@H](CCCNC(=N)N)C(=O)N[C@H]1Cc2ccccc2CN(CCC(=O)N(C)Cc2ccc3ccccc3c2)C1=O [Compound 12, H-Dmt-D-Arg-Aba-β-Ala-NMe-2′-methylenenaphthyl]",0.4,612,44,0.0977,4,9,"relative analgesic efficacy among hybrids in neuropathic pain model (CCI-exposed mice [7]): weaker in both tests; duration of analgesic effect, tail-flick (naive mice): up to 180 min after administration; analgesic effect, tail-flick (naive mice; doses raised up to ca. 10 nmol): 60–70 % MPE; duration of effect, von Frey test (CCI-exposed mice [8]): not observable 180 min after administration"
"Cc1cc(O)cc(C)c1C[C@H](N)C(=O)N[C@H](CCCNC(=N)N)C(=O)N[C@H]1Cc2ccccc2CN(CC(=O)N(C)Cc2ccc3ccccc3c2)C1=O [Compound 13, H-Dmt-D-Arg-Aba-Gly-NMe-2′-methylenenaphthyl]",2.8,709,228,3.63,10,3,"influence on response, cold plate test (CCI-exposed mice [9]; 0.1 nmol): did not significantly influence the response; effect at 180 min, cold plate test (CCI-exposed mice [9]; highest dose 10 nmol): provided an effect at 180 min after administration; relative analgesic efficacy among hybrids in neuropathic pain model (CCI-exposed mice [7]): most efficient analgesic in both tests; duration of analgesic effect, tail-flick (naive mice): up to 180 min after administration; analgesic effect, tail-flick (naive mice; doses raised up to ca. 10 nmol): 60–70 % MPE; effect in attenuating acute pain (naive mice; measured at three time points after administration): ~ 60 % MPE; response threshold, von Frey test (CCI-exposed mice [8]; lowest tested dose 0.1 nmol): ca. 70 % MPE; duration of effect, von Frey test (CCI-exposed mice [8]): not observable 180 min after administration"
H-Dmt-D-Arg-Aba-Gly-NH2 [Compound 1],–,–,–,–,–,–,"lowest dose raising latency of response to thermal stimuli, tail-flick (naive mice): 0.0013 nmol; analgesic effect in acute pain model (naive mice): ~100 % MPE; analgesic effect in acute pain model (naive mice; at 180 min after administration): > 80 % MPE; analgesic effect, tail-flick (naive mice; highest dose tested 1.3 nmol, lasting up to 180 min): ~100 % MPE; lowest efficacious dose in acute pain model (naive mice; p < 0.05 vs vehicle): 0.001 nmol/5 μL/animal; analgesic effect, von Frey test (CCI-exposed mice [8]; at 30 min): ca. 40 % MPE; analgesic effect, von Frey test (CCI-exposed mice [8]; maximum over doses): ≤ 40 % MPE"
"H-Dmt-D-Arg-Aba-Gly-NMe-3′,5′-(CF3)2-Bn [Compound 3, reference compound]",–,–,–,–,–,–,response latency / alleviation of hypersensitivity in neuropathic pain model (CCI-exposed mice [7]; test not specified or both tests): ca. 60 % MPE; tail-flick effect compared with parent compound (naive mice): weaker than its parent compound
H-Dmt-D-Arg-Aba-β-Ala-NH2 [Compound 2],–,–,–,–,–,–,"analgesic effect, cold plate test (CCI-exposed mice [9]; maximum over doses): no more than 20 % MPE; analgesic effect, tail-flick (naive mice; highest dose tested 1 nmol): ≤ 80 % MPE; influence on response threshold, von Frey test (CCI-exposed mice [8]): no influence on the response threshold; also recorded: not efficacious at all"
